Calls of active or inactive are those of the source. The rule behind the calls is not given here.

The target in assay [1] is T1, Progesterone receptor (Homo sapiens) (UniProt P06401).
T1 sequence (whole entry): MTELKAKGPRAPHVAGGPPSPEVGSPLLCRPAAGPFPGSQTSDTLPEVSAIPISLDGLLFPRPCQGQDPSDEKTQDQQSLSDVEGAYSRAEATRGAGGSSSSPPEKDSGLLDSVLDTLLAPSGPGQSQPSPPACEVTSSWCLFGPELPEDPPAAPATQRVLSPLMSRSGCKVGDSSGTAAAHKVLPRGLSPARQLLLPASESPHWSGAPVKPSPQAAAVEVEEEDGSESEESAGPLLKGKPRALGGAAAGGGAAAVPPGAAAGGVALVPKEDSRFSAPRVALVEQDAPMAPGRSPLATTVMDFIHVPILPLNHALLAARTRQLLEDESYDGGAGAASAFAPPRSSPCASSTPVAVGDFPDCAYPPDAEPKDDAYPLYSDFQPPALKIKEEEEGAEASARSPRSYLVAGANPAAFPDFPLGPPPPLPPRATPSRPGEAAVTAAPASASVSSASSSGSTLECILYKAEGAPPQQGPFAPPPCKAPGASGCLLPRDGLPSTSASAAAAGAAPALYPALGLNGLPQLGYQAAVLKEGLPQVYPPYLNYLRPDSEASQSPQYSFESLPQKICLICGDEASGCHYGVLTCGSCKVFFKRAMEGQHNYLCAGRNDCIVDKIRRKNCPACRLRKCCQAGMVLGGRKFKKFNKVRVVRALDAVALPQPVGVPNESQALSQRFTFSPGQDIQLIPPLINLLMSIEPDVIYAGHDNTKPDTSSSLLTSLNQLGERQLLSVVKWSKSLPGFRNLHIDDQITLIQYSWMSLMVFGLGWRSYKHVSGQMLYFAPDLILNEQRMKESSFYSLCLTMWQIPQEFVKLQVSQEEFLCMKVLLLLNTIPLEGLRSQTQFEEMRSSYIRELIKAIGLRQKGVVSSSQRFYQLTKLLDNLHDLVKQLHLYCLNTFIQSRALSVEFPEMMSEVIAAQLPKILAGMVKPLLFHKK
Briefly: Antagonist activity at progesterone receptor in human PC3 cells assessed as reduction in R5020-inducedreceptor transactivation at 1 uM by luciferase reporter gene assay. The settings on record: PC-3. It counts as functional, cell-based. An outline of the steps:
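PC-3 cells lack detectable PR, so they were cotransfected with a PR expression plasmid and the MMTV-luc reporter. Compound tested at 1 μM, alone or against transactivation induced by 10 nM R5020. Read-out was luciferase reporter activity.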
A general note: A reporter such as luciferase makes a cellular process visible.

The subject of assay [2] is PC-3. Description: Effect on in Maspin expression in human PC3 cells deficient in wild type androgen receptor at 5 uM by luciferase reporter gene assay. It counts as functional, cell-based. An outline of the steps: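 PC-3 cells were transfected with maspin-luc, with or without cotransfected AR. Cells were exposed to DMSO vehicle or compound at 2.5 and 5 μM. Luciferase activity was measured in triplicate.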

Assay [3] deals with T2, Androgen receptor (Homo sapiens) (UniProt P10275).
T2 sequence (whole entry): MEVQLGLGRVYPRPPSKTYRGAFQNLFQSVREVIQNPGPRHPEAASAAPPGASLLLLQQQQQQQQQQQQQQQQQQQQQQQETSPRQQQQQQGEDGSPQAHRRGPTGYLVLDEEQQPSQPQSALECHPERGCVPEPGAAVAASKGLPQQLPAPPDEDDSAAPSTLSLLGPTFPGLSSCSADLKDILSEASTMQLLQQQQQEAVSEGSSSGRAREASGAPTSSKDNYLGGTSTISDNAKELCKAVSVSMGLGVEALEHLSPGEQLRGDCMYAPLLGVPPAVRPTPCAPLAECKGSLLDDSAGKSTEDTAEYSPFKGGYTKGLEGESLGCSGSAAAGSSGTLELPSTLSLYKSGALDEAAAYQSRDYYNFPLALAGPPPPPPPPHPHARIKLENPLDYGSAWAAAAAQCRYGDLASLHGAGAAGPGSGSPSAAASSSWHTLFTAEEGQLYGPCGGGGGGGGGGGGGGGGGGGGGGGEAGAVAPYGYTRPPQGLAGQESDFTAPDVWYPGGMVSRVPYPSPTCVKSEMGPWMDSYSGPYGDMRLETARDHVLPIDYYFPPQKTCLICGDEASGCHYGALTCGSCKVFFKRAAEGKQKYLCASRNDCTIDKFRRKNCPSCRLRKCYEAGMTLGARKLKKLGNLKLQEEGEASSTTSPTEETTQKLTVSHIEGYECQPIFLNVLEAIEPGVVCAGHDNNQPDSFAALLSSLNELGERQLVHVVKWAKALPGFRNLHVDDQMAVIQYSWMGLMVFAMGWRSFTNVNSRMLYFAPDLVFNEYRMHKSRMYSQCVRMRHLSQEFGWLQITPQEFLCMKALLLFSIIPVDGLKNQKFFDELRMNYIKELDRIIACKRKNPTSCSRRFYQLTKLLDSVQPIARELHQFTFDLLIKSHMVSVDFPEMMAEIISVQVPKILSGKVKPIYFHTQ
Description: Antagonist activity at androgen receptor in human LNCaP cells assessed as increase in Maspin protein expression at 1 or 2.5 uM incubated for 24 hrs in presence of DHT by Western blot. On the technique in general: Immunoblotting shows a protein as a band on a membrane.

Assay [4] relates to PC-3. Description: Agonist activity at androgen receptor T887A mutant expressed in human PC3 cells assessed as stimulation of receptor transactivation at 0.1 to 1 uM by luciferase reporter gene assay. It counts as functional, cell-based. An outline of the steps: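 Full-length wild-type or mutant AR plasmid transiently transfected into PC-3 cells with MMTV-luc and Renilla luciferase reporters. Cells treated with DMSO vehicle or compound at 0.1 and 1 μM, alone or with 0.1 nM DHT. Luciferase read as relative luciferase units. Run in triplicate.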

For `Cc1coc2c1C(=O)C(=O)c1c-2ccc2c1CCCC2(C)C` [TANSHINONE IIA], the outcome (in assay [1]; with PC-3 [2]; in the assay with PC-3 [4]) was inactive. Further, the result in assay [3] was Active.

Source of the values: ChEMBL document CHEMBL2163220 (J Med Chem, 2012).
